From ChEMBL document CHEMBL1126647, “Fluorine-18-labeled progestin ketals: synthesis and target tissue uptake selectivity of potential imaging agents for receptor-positive breast tumors” (J Med Chem, 1993)

Tests used:
[1] = biological target: T1, Progesterone receptor (Rattus norvegicus) (UniProt Q63449); assay: Tissue distribution in kidney 1 hr after [18F]4 injection into estrogen-primed immature rats at normal dose; type: functional, tissue-based
T1 sequence (whole entry): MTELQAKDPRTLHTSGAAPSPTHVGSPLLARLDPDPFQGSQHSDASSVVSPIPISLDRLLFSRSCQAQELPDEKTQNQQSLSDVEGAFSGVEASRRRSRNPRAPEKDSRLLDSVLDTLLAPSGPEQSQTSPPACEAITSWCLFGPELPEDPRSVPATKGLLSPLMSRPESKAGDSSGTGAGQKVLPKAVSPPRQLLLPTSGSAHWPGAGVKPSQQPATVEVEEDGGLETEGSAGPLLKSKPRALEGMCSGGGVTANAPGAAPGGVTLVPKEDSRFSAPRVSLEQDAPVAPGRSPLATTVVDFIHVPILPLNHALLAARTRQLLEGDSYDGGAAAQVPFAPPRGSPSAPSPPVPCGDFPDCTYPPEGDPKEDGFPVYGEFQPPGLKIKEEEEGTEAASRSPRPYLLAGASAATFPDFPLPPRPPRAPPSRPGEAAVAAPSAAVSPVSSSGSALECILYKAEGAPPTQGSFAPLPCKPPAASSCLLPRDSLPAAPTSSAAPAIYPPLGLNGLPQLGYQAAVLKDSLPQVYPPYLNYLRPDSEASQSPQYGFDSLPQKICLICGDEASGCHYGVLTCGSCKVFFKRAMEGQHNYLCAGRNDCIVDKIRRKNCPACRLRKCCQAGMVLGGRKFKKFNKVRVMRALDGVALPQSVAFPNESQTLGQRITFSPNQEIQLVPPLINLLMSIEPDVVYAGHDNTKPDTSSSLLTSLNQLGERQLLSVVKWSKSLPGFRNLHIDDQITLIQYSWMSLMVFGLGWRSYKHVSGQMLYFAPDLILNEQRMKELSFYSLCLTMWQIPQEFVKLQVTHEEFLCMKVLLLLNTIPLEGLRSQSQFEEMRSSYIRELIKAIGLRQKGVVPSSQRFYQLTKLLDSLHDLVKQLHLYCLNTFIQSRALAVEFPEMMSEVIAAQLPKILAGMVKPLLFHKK
Summary of the method: (§1)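 Female Sprague-Dawley rats, 23 days old, primed with estradiol 5 μg s.c. in 20% ethanol/sunflower oil on two days and used 24 h later. Under ether, they received 51 μCi tracer (30 Ci/mmol) iv via the tail vein in 0.1 mL 10% ethanol/saline. Killed by decapitation at 1 h; tissues weighed and gamma-counted. Results as %ID/g or tissue ratios, mean ± SD, n = 5.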

[2] = biological target: T1, Progesterone receptor (Rattus norvegicus); assay: Tissue distribution in uterus/muscle 1 hr after [18F]4 injection into estrogen-primed immature rats at normal dose; type: functional, tissue-based; summary of the method: as §1
[3] = biological target: T2, Mineralocorticoid receptor (Rattus norvegicus) (UniProt P22199); assay: Relative binding affinity (RBA) for mineralocorticoid receptor compared to aldosterone
T2 sequence (whole entry): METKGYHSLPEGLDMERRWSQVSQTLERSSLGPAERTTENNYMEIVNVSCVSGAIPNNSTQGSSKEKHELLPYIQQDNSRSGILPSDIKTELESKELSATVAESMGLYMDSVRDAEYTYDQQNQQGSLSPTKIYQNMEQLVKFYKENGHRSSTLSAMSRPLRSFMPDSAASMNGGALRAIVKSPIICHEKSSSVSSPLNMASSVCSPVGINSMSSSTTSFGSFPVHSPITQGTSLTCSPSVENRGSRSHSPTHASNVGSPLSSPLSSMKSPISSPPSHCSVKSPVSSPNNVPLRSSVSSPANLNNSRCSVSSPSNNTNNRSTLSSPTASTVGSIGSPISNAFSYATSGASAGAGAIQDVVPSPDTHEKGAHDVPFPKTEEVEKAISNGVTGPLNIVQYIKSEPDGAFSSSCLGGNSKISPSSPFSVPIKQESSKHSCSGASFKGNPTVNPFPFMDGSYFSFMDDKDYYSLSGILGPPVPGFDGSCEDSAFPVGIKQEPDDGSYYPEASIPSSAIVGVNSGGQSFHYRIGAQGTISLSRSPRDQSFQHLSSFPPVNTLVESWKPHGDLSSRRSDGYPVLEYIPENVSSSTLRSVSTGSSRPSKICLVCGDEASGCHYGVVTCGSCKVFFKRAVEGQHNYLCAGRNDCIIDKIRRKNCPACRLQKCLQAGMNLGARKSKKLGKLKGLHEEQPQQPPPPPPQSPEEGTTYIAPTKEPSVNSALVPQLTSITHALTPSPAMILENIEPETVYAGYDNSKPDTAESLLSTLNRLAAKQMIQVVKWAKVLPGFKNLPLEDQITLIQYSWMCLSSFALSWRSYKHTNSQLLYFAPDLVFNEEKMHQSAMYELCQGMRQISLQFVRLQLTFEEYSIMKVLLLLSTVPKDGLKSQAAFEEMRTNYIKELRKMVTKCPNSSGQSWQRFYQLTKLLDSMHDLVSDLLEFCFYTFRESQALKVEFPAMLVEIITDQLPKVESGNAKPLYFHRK

[4] = Partition coefficient (logP); type: physicochemical; details: octanol/water
Summary of the method: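 Octanol/water partition measured as log P by the Minick method. For some reference progestins, log P was also measured by shake flask.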

[5] = biological target: T1, Progesterone receptor (Rattus norvegicus); assay: Relative binding affinity for progesterone receptor compared to R5020
[6] = biological target: T1, Progesterone receptor (Rattus norvegicus); assay: Tissue distribution in uterus 1 hr after [18F]4 injection into estrogen-primed immature rats at normal dose; type: functional, tissue-based; summary of the method: as §1
[7] = biological target: T1, Progesterone receptor (Rattus norvegicus); assay: Tissue distribution in muscle 1 hr after [18F]4 injection into estrogen-primed immature rats at normal dose; type: functional, tissue-based; summary of the method: as §1

Row | Compound | Injected dose/g [1] [%] | Injected dose/g [2] [%] | relative binding affinity (RBA) [3] | logP [4] | relative binding affinity (RBA) [5] | Injected dose/g [6] [%] | Injected dose/g [7] [%]
1 | CC[C@@H]1C[C@H]2[C@@H]3CCC4=CC(=O)CC[C@@H]4[C@H]3CC[C@]2(C)[C@H]1C(=O)CF | 1.05 | 16 | 3.2 | 4.66 | 700 | 6.43 | 0.42
2 | CC[C@@H]1C[C@H]2[C@@H]3CCC4=CC(=O)CC[C@@H]4[C@H]3CC[C@]2(C)[C@H]1C(=O)CO | – | – | 0.92 | 4.01 | 200 | – | –
3 | C[C@]1(c2ccc(F)cc2)O[C@@H]2CC3C4CCC5=CC(=O)CC[C@@H]5C4CC[C@]3(C)[C@]2(C(=O)CO)O1 (stereo partly specified) | – | – | – | 4.84 | 1.3 | – | –
4 | CC(=O)[C@H]1CC[C@H]2[C@@H]3CCC4=CC(=O)CC[C@]4(C)[C@H]3CC[C@]12C | – | – | – | – | 13 | – | –
5 | CCC(=O)[C@@]1(C)CC[C@H]2[C@@H]3CCC4=CC(=O)CCC4=C3CC[C@@]21C [PROMEGESTONE] | – | – | 0.93 | 4.05 | 100 | – | –
